For twelve molecules, IC50 and MIC results are on record in ChEMBL document CHEMBL1158073, “Bioactive compounds from the seed fungus Menisporopsis theobromae BCC 3975” (J Nat Prod, 2006).

≈ marks a conversion by molar mass, not a printed value. Where a name gives a salt, the structure may show the parent alone.

The subject of test [1] is KB. Briefly: Cytotoxicity against human KB cells by colorimetric method. It counts as functional, cell-based.
Test [2] can be described thus: Cytotoxicity against human BC1 cells by colorimetric method. In kind it is functional, cell-based. The essentials: (§1)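 Colorimetric cytotoxicity assay following Skehan and co-workers. Cells: BC-1 (human breast cancer) and NCI-H187 (human small cell lung cancer). IC50 values reported in μM. Ellipticine served as the standard positive control.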
The subject of test [3] is NCI-H187. Briefly: Cytotoxicity against human NCI-H187 cells by colorimetric method. It counts as functional, cell-based. In outline:
as §1

Test [4] deals with Plasmodium falciparum. Briefly: Antimalarial activity against multidrug-resistant Plasmodium falciparum K1 by [3H]hypoxanthine uptake. In kind it is functional, organism-based. In outline:
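P. falciparum K1 kept in continuous culture; in vitro microculture radioisotope method. IC50 taken as the concentration giving 50% reduction in parasite growth, read as uptake of [3H]hypoxanthine. Dihydroartemisinin as positive control.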

Test [5] deals with Mycobacterium tuberculosis. Briefly: Antimycobacterial activity against Mycobacterium tuberculosis H37Ra by microplate alamar blue assay. It counts as functional. In outline:
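M. tuberculosis H37Ra tested by microplate Alamar Blue assay, value reported as MIC. Isoniazid and kanamycin sulfate as reference compounds.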

As to `C/C=C(\C)C(=O)C(C)C(O)C(C)C(=O)O[C@H]1C=COC=C2C[C@@]3(SC)C(=O)N4[C@H]5C(=CC=C[C@@H]5O)[C@@H](O)[C@@]4(SC)C(=O)N3[C@@H]21` (stereo partly specified), the IC50 in test [1] is over 30.9 µM; in test [2], 29.2 µM; in test [3], 22.9 µM; in test [4], over 30.9 µM. For the same molecule, in test [5], the minimum inhibitory concentration (MIC) was determined as 155 µM (≈ 100 µg/mL).

Consider `C/C=C/C(C=O)=C\C=C\C(O)C(O)[C@@H]1O[C@H]1CO` (relative stereo), for which the IC50 in test [1], in test [2], in test [3] and in test [4] was over 78.7 µM throughout. The MIC in test [5] is over 787 µM.

For `CS[C@@]12CC3=CC=C[C@H](O)[C@H]3N1C(=O)[C@]1(SC)CC3=COC=C[C@H](O)[C@H]3N1C2=O`, the IC50 in test [1], in test [2], in test [3] and in test [4] was over 46 µM in each case. This molecule displayed an MIC in test [5] of 7.14 µM (≈ 3.1 µg/mL).

In test [5], `NNC(=O)c1ccncc1` [ISONIAZID] returned a minimal inhibitory concentration (MIC) of 0.29 µM (≈ 0.0398 µg/mL). This lies in the sub-micromolar range.

Take `O=C1c2c(O)cccc2[C@H](O)[C@H](O)[C@H]1O`: the IC50 in test [1] was over 95.2 µM; in test [2] it was over 95.2 µM; in test [3] it was 56.6 µM; in test [4], over 95.2 µM. Also, the MIC in test [5] worked out at 952 µM (≈ 200 µg/mL).

Consider `CCCC(=O)CC/C=C/[C@H](O)[C@@H]1O[C@H]1CO`, for which the IC50 in test [1], in test [2], in test [3] and in test [4] was over 30.3 µM in each case. The minimal inhibitory concentration (MIC) in test [5] was over 303 µM.

With `C/C=C(\C)C(=O)C(C)C(O)C(C)C(=O)O[C@H]1C=COC=C2C[C@@]3(SC)C(=O)N4c5c(O)cccc5[C@@H](O)[C@@]4(SC)C(=O)N3[C@@H]21` (stereo partly specified), the concentration for half-maximal inhibition (IC50) in test [1] was over 31 µM; in test [2], over 31 µM; in test [3], 20.3 µM; in test [4], 2.95 µM. The same molecule had an MIC in test [5] of 1.24 µM (≈ 0.8 µg/mL).

Molecule `C[C@H]1[C@@H](O)O[C@@H]2O[C@@]3(C)CC[C@H]4[C@H](C)CC[C@@H]1[C@@]24OO3` [ARTENIMOL] came in with an IC50 in test [4] of 0.004 µM.

As to `NC[C@H]1O[C@H](O[C@H]2[C@H](O)[C@@H](O[C@H]3O[C@H](CO)[C@@H](O)[C@H](N)[C@H]3O)[C@H](N)C[C@@H]2N)[C@H](O)[C@@H](O)[C@@H]1O` [KANAMYCIN SULFATE], the minimal inhibitory concentration (MIC) in test [5] was found to be 3.43 µM.

Regarding `Cc1c2ccncc2c(C)c2c1[nH]c1ccccc12` [ELLIPTECINE], the IC50 in test [1] stood at 5.41 µM; in test [2], 5.93 µM; in test [3], 1.59 µM.

`CCCCC/C=C/C(O)C(O)/C=C/c1c(CC(O)C(C)(C)O)ccc(O)c1CO` (stereo unspecified): the 50% inhibitory concentration (IC50) in test [1], in test [2], in test [3] and in test [4] was over 49 µM each time. In test [5], this molecule had an MIC of 245 µM (≈ 100 µg/mL).

For `CC(O)CCC/C=C/C(O)C(O)/C=C/c1c(CC(O)C(C)(C)O)ccc(O)c1C=O` (stereo unspecified), the IC50 in test [1], in test [2], in test [3] and in test [4] was over 47.3 µM in each case. In test [5], this molecule came in with an MIC of 474 µM (≈ 200 µg/mL).
